Laboratory results taken from ChEMBL document CHEMBL4024783, “Alkylated Piperazines and Piperazine-Azole Hybrids as Antifungal Agents” (J Med Chem, 2018).
In brackets after ≈: the same amount, converted by molar mass.

Legend:
Candida parapsilosis = experiment: Antifungal activity against Candida parapsilosis ATCC 22019 after 48 hrs by broth dilution method; format: functional; details: Lodderomyces parapsilosis, ATCC 22019, 48 h
Candida albicans [1] = experiment: Antifungal activity against Candida albicans ATCC 64124 after 48 hrs by broth dilution method; format: functional; details: Candida albicans, ATCC 64124, 48 h
Outline: (§1)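 CLSI M27-A3 broth microdilution with minor modifications. Overnight YPD culture grown at 35 °C, 200 rpm, adjusted to OD600 0.12, diluted in RPMI 1640 buffered to pH 7.0 with 0.165 M MOPS to a final 1–2 × 10^3 CFU/mL. Test compounds at 0.015–31.3 µg/mL, 48 h at 35 °C, DMSO <1.25%. […] Triplicate.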

Nakaseomyces glabratus = experiment: Antifungal activity against Candida glabrata ATCC 2001 after 48 hrs by broth dilution method; format: functional, CBS 138; details: Nakaseomyces glabratus, CBS 138, 48 h
Aspergillus nidulans = experiment: Antifungal activity against Aspergillus nidulans ATCC 38163 after 48 hrs by broth dilution method; format: functional; details: Aspergillus nidulans, ATCC 38163, 48 h
Outline: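 A. nidulans run per CLSI M38-A2. PDA spores were filtered through glass wool and counted by hemocytometer. Test range 0.03–31.3 µg/mL in MOPS-buffered RPMI 1640 (pH 7.0), final 5 × 10^5 CFU/mL.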

Candida albicans [2] = experiment: Antifungal activity against itraconazole and fluconazole resistant Candida albicans ATCC 90819 after 48 hrs by broth dilution method; format: functional; details: Candida albicans, ATCC 90819, 48 h; outline: as §1
Aspergillus terreus = experiment: Antifungal activity against Aspergillus terreus ATCC MYA-3633 after 48 hrs by broth dilution method; format: functional; details: Aspergillus terreus, ATCC MYA-3633, 48 h
Outline: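 Molds tested per CLSI M38-A2. Spores were harvested from sporulating PDA cultures by filtering through glass wool and counted on a hemocytometer. Serial dilutions (0.03–31.3 µg/mL) were made in RPMI 1640 buffered to pH 7.0 with 0.165 M MOPS, final inoculum 5 × 10^5 CFU/mL.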

Candida albicans [3] = experiment: Antifungal activity against itraconazole and fluconazole susceptible Candida albicans ATCC MYA-2310 after 48 hrs by broth dilution method; format: functional; details: Candida albicans, ATCC MYA-2310, 48 h
Pichia kudriavzevii = experiment: Antifungal activity against Candida krusei ATCC 6258 after 48 hrs by broth dilution method; format: functional; details: Pichia kudriavzevii, ATCC 6258, 48 h
Outline: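 Yeasts tested per CLSI M27-A3 with minor changes. An overnight YPD culture (35 °C, 200 rpm) was adjusted to OD600 0.12 and diluted in MOPS-buffered RPMI 1640 (pH 7.0) to a final 1–2 × 10^3 CFU/mL. Compounds 0.015–31.3 µg/mL, DMSO <1.25%.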

Candida albicans [4] = experiment: Antifungal activity against itraconazole and fluconazole susceptible Candida albicans ATCC MYA-2876 after 48 hrs by broth dilution method; format: functional; details: Candida albicans, ATCC MYA-2876, 48 h
Aspergillus flavus = experiment: Antifungal activity against Aspergillus flavus ATCC MYA-3631 after 48 hrs by broth dilution method; format: functional; details: ATCC MYA-3631, 48 h
Candida albicans [5] = experiment: Antifungal activity against itraconazole and fluconazole resistant Candida albicans ATCC MYA-1237 after 48 hrs by broth dilution method; format: functional; details: Candida albicans, ATCC MYA-1237, 48 h; outline: as §1
Candida albicans [6] = experiment: Antifungal activity against Candida albicans ATCC 10231 after 48 hrs by broth dilution method; format: functional; details: ATCC 10231, 48 h
Candida albicans [7] = experiment: Antifungal activity against itraconazole and fluconazole resistant Candida albicans ATCC MYA-1003 after 48 hrs by broth dilution method; format: functional; details: Candida albicans, ATCC MYA-1003, 48 h; outline: as §1
Candida albicans [8] = experiment: Antifungal activity against Candida albicans ATCC 10231 after 48 hrs in the presence of 10% FBS by broth dilution method; format: functional; details: ATCC 10231, 48 h
[9] = Aqueous solubility of the compound; format: physicochemical; details: buffer
[10] = Solubility of the compound in DMSO; format: physicochemical

| Structure (SMILES) | MIC (Candida parapsilosis) | MIC (Candida albicans [1]) | MIC (Nakaseomyces glabratus) | MIC (Aspergillus nidulans) | MIC (Candida albicans [2]) | MIC (Aspergillus terreus) | MIC (Candida albicans [3]) | MIC (Pichia kudriavzevii) | MIC (Candida albicans [4]) | MIC (Aspergillus flavus) | MIC (Candida albicans [5]) | MIC (Candida albicans [6]) | MIC (Candida albicans [7]) | MIC (Candida albicans [8]) | solubility [9] | solubility [10] |
| --- | --- | --- | --- | --- | --- | --- | --- | --- | --- | --- | --- | --- | --- | --- | --- | --- |
| Fc1ccc(C2(Cn3cncn3)CO2)c(F)c1 (stereo unspecified) | > 132 µM | > 132 µM | > 132 µM | > 132 µM | > 132 µM | > 132 µM | > 132 µM | > 132 µM | > 132 µM | > 132 µM | > 132 µM | > 132 µM | > 132 µM | – | – | – |
| CC[C@H](C)C[C@H](C)CCCCCCCCC(=O)N[C@H]1C[C@@H](O)[C@@H](NCCN)NC(=O)[C@@H]2[C@@H](O)CCN2C(=O)[C@H]([C@H](O)CCN)NC(=O)[C@H]([C@H](O)[C@@H](O)c2ccc(O)cc2)NC(=O)[C@@H]2C[C@@H](O)CN2C(=O)[C@H]([C@@H](C)O)NC1=O [CASPOFUNGIN] | 1.6 µM (≈ 1.75 µg/mL) | 0.2 µM (≈ 0.219 µg/mL) | 0.05 µM (≈ 0.0547 µg/mL) | > 25.8 µM | 0.1 µM (≈ 0.109 µg/mL) | > 25.8 µM | 0.1 µM (≈ 0.109 µg/mL) | 0.4 µM (≈ 0.437 µg/mL) | 0.05 µM (≈ 0.0547 µg/mL) | > 25.8 µM | 0.2 µM (≈ 0.219 µg/mL) | 0.8 µM (≈ 0.875 µg/mL) | 0.4 µM (≈ 0.437 µg/mL) | – | – | – |
| C[C@@H]1[C@H](O)[C@@H](C)/C=C/C=C/C=C/C=C/C=C/C=C/C=C/[C@H](O[C@@H]2O[C@H](C)[C@@H](O)[C@H](N)[C@@H]2O)C[C@@H]2O[C@](O)(C[C@@H](O)C[C@@H](O)[C@H](O)CC[C@@H](O)C[C@@H](O)CC(=O)O[C@H]1C)C[C@H](O)[C@H]2C(=O)O [AMPHOTERICIN B] | – | – | – | – | 1.1 µM (≈ 1.02 µg/mL) | – | – | – | – | – | – | – | – | 7.8 µg/mL | – | – |
| OC(CN1CCOCC1)(Cn1cncn1)c1ccc(F)cc1F (stereo unspecified) | > 96.5 µM | > 96.5 µM | 96.5 µM (≈ 31.3 µg/mL) | 6 µM (≈ 1.95 µg/mL) | 12 to 96.5 µM (≈ 3.89 to 31.3 µg/mL) | 48.1 µM (≈ 15.6 µg/mL) | 24 to 96.5 µM (≈ 7.78 to 31.3 µg/mL) | > 96.5 µM | > 96.5 µM | 24 µM (≈ 7.78 µg/mL) | > 96.5 µM | > 96.5 µM | 96.5 µM (≈ 31.3 µg/mL) | – | – | – |
| CCCCCN1CCNCC1 | > 200 µM | > 200 µM | > 200 µM | > 200 µM | > 200 µM | > 200 µM | > 200 µM | > 200 µM | > 200 µM | > 200 µM | > 200 µM | > 200 µM | > 200 µM | – | – | – |
| OC(CNCCN1CCOCC1)(Cn1cncn1)c1ccc(F)cc1F (stereo unspecified) | 85.2 µM (≈ 31.3 µg/mL) | 85.2 µM (≈ 31.3 µg/mL) | 85.2 µM (≈ 31.3 µg/mL) | > 85.2 µM | > 85.2 µM | > 85.2 µM | > 85.2 µM | > 85.2 µM | 85.2 µM (≈ 31.3 µg/mL) | > 85.2 µM | 85.2 µM (≈ 31.3 µg/mL) | 85.2 µM (≈ 31.3 µg/mL) | > 85.2 µM | – | – | – |
| CCCCCCCCCCCCCN1CCNCC1 | 7.2 µM (≈ 1.93 µg/mL) | 3.6 µM (≈ 0.967 µg/mL) | 1.8 µM (≈ 0.483 µg/mL) | 3.6 µM (≈ 0.967 µg/mL) | 3.6 µM (≈ 0.967 µg/mL) | 7.2 µM (≈ 1.93 µg/mL) | 7.2 µM (≈ 1.93 µg/mL) | 3.6 µM (≈ 0.967 µg/mL) | 7.2 µM (≈ 1.93 µg/mL) | 7.2 µM (≈ 1.93 µg/mL) | 7.2 µM (≈ 1.93 µg/mL) | 3.6 µM (≈ 0.967 µg/mL) | 7.2 µM (≈ 1.93 µg/mL) | – | Soluble | Soluble |
| CCCCCCCCCCN1CCNCC1 | 68.9 µM (≈ 15.6 µg/mL) | 68.9 µM (≈ 15.6 µg/mL) | 34.5 µM (≈ 7.81 µg/mL) | 68.9 µM (≈ 15.6 µg/mL) | 68.9 µM (≈ 15.6 µg/mL) | 68.9 µM (≈ 15.6 µg/mL) | 68.9 µM (≈ 15.6 µg/mL) | 34.5 µM (≈ 7.81 µg/mL) | 68.9 µM (≈ 15.6 µg/mL) | 138 µM (≈ 31.3 µg/mL) | 68.9 µM (≈ 15.6 µg/mL) | 68.9 µM (≈ 15.6 µg/mL) | 68.9 µM (≈ 15.6 µg/mL) | – | – | – |
| CCCCCCCCCN1CCN(CC(O)(Cn2cncn2)c2ccc(F)cc2F)CC1 (stereo unspecified) | 0.55 µM (≈ 0.247 µg/mL) | 17.6 µM (≈ 7.91 µg/mL) | 8.8 µM (≈ 3.96 µg/mL) | 2.2 µM (≈ 0.989 µg/mL) | 17.6 µM (≈ 7.91 µg/mL) | 4.4 µM (≈ 1.98 µg/mL) | 35.2 µM (≈ 15.8 µg/mL) | 2.2 µM (≈ 0.989 µg/mL) | 8.8 µM (≈ 3.96 µg/mL) | 1.1 µM (≈ 0.495 µg/mL) | 35.2 µM (≈ 15.8 µg/mL) | 2.2 µM (≈ 0.989 µg/mL) | 35.2 µM (≈ 15.8 µg/mL) | – | – | – |
| CCCCCCCCCCCCCCN1CCN(CC(O)(Cn2cncn2)c2ccc(F)cc2F)CC1 (stereo unspecified) | > 60.2 µM | 60.2 µM (≈ 31.3 µg/mL) | > 60.2 µM | 3.8 µM (≈ 1.97 µg/mL) | 3.8 µM (≈ 1.97 µg/mL) | 1.9 µM (≈ 0.987 µg/mL) | 7.5 µM (≈ 3.9 µg/mL) | 1.9 µM (≈ 0.987 µg/mL) | 15 µM (≈ 7.8 µg/mL) | 0.9 µM (≈ 0.468 µg/mL) | 7.5 µM (≈ 3.9 µg/mL) | 3.8 µM (≈ 1.97 µg/mL) | 3.8 µM (≈ 1.97 µg/mL) | – | – | – |
